# Published values of several laboratories.
# Lines come from different studies, so protocols differ.
SMILES,species,medium,route,dose,notes,half-life
CC1(CN)CCN(c2cnc3c(Sc4ccncc4Cl)n[nH]c3n2)CC1,male Sprague-Dawley rat,plasma,intravenous,2 mg/kg,,0.935 h
N#C[C@@]12C[C@@H]1[C@@H](n1cnc3c(N[C@@H](C4CCC4)C4CC4)nc(I)nc31)[C@H](O)[C@@H]2O,male Wistar rat,plasma,oral,3 mg/kg,,4.3 h
Nc1ccc(/C=C/C(=O)NCc2cc3cc(-c4ccc(C(=O)N5CCC(F)(F)CC5)cc4)cc(-c4ccc(F)cc4)c3o2)cn1,rat,plasma,oral,3 mg/kg,,4.59 h
CC(=Nc1ccc(N=Cc2cnccn2)cc1)N(C)C,male Sprague-Dawley rat,plasma,oral,200 mg/kg,,7.79 h
O=C(C=Cc1ccccc1)Nc1cc(-c2ccnc(N3CCC(O)CC3)c2)ccn1,female Sprague-Dawley rat,plasma,oral,50 mg/kg,,0.48 h
COc1ccc2cc3n(c(=O)c2c1OC)CCc1cc2c(cc1-3)OCO2,male Sprague-Dawley rat,blood,oral,50 mg/kg,,1.57 h
O=c1cc(-c2ccc(O)c(O)c2)oc2cc(O)cc(O)c12,male Sprague-Dawley rat,plasma,oral,30 mg/kg,,2.2 h
O=C1CC[C@H](N2Cc3cc(N4CCN(CC5CCN(c6ccc([C@@H]7c8ccc(O)cc8CC[C@@H]7c7ccccc7)cc6)CC5)CC4)ccc3C2=O)C(=O)N1,female Sprague-Dawley rat,plasma,oral,20 mg/kg,fed,6.38 h
C/C(=N\c1ccc(O)cc1)c1cc2ccccc2n1C,male Sprague-Dawley rat,plasma,intravenous,5 mg/kg,single dose,~4.5 h
